Data as given in ChEMBL document CHEMBL3992517 (J Med Chem, 2017).
Calls of active or inactive are those of the source. No cut-off for these calls is given here.

Experiments:
[1] = (§1) Inhibition of porcine tubulin polymerization after 45 mins by turbidometric method; design: species or system Sus scrofa
[2] = test system: K562; assay: Antiproliferative activity against human K562 cells after 48 hrs by Alamar blue dye based neubauer hemocytometer method; format: functional, cell-based; settings: K562, 48 h
Method in brief: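 K562 human chronic myelogenous leukemia cells, mycoplasma-negative, grown at 37 °C in 5% CO2 in RPMI 1640 with 10% FBS, penicillin/streptomycin and L-glutamine. Cells were exposed to compound for 48 h and then counted on a Neubauer hemocytometer. IC50 is the concentration giving 50% growth inhibition, taken as the mean of at least three independent determinations (SD < 10%).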

[3] = test system: IMR-90; assay: Antiproliferative activity against human IMR90 cells after 72 hrs by SRB assay; format: functional; settings: IMR-90, 72 h
Method in brief: (§2)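 Cell panel screen (93 tumour lines listed in text; 94 in the table), run to the DTP NCI sulforhodamine B protocol. Concentrations from 0.0001 to 10 µM. GI50 is the molar concentration giving 50% growth inhibition relative to the initial seeding number, taken from log-transformed data. zScore is reported per cell line.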

[4] = test system: RD; assay: Antiproliferative activity against human RD cells after 72 hrs by SRB assay; format: functional; method in brief: as §2
[5] = test system: HT-29; assay: Antiproliferative activity against human HT-29 cells after 72 hrs by SRB assay; format: functional; settings: HT-29, 72 h; method in brief: as §2
[6] = test system: NCI-H82; assay: Antiproliferative activity against human NCI-H82 cells after 72 hrs by SRB assay; format: functional; settings: NCI-H82, 72 h; method in brief: as §2
[7] = test system: SK-N-AS; assay: Antiproliferative activity against human SK-N-AS cells after 72 hrs by SRB assay; format: functional; method in brief: as §2
[8] = test system: JIMT-1; assay: Antiproliferative activity against human JIMT1 cells after 72 hrs by SRB assay; format: functional; settings: JIMT-1, 72 h; method in brief: as §2
[9] = test system: COLO-678; assay: Antiproliferative activity against human COLO-678 cells after 72 hrs by SRB assay; format: functional; settings: COLO-678, 72 h; method in brief: as §2
[10] = test system: PBMC; assay: Cytotoxicity against human PBMC after 72 hrs by SRB assay; format: cell-based
Method in brief: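 Resting, non-proliferating peripheral blood mononuclear cells were included in the panel and quantified by sulforhodamine B staining.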

[11] = test system: Panc1005; assay: Antiproliferative activity against human Panc 10.05 cells after 72 hrs by SRB assay; format: functional; settings: Panc1005, 72 h; method in brief: as §2
[12] = Antiproliferative activity against human CLS439 cells after 72 hrs by SRB assay; format: functional; settings: CLS439, 72 h; method in brief: as §2
[13] = test system: MG-63; assay: Antiproliferative activity against human MG63 cells after 72 hrs by SRB assay; format: functional; settings: MG-63, 72 h; method in brief: as §2
[14] = test system: JAR; assay: Antiproliferative activity against human JAR cells after 72 hrs by SRB assay; format: functional; method in brief: as §2
[15] = test system: PANC-1; assay: Antiproliferative activity against human PANC1 cells after 72 hrs by SRB assay; format: functional; settings: PANC-1, 72 h; method in brief: as §2
[16] = species on record: Sus scrofa; assay: as §1
[17] = test system: K562; assay: Cell cycle arrest in human K562 cells assessed as accumulation at G2/M phase up to 30 nM after 24 hrs by propidium iodide staining-based flow cytometry
[18] = test system: NCI-H292; assay: Antiproliferative activity against human NCI-H292 cells after 72 hrs by SRB assay; format: functional; settings: NCI-H292, 72 h; method in brief: as §2
[19] = test system: Caco-2; assay: Antiproliferative activity against human Caco2 cells after 72 hrs by SRB assay; format: functional; settings: Caco-2, 72 h; method in brief: as §2
[20] = test system: SK-BR-3; assay: Antiproliferative activity against human SK-BR-3 cells after 72 hrs by SRB assay; format: functional; settings: SK-BR-3, 72 h; method in brief: as §2
[21] = test system: SK-LMS-1; assay: Antiproliferative activity against human SKLMS1 cells after 72 hrs by SRB assay; format: functional; settings: SK-LMS-1, 72 h; method in brief: as §2
[22] = molecular target: Tubulin beta-5 chain (Homo sapiens) (UniProt P07437); assay: Competitive binding affinity to beta-tubulin in human K562 cells assessed as disappearance of EBI-protein adducts at 20 to 40 uM preincubated for 2 hrs followed by EBI addition measured after 1.5 hrs by Western blot analysis; format: cell-based
Chain of Tubulin beta-5 chain (Homo sapiens) (P07437 whole entry): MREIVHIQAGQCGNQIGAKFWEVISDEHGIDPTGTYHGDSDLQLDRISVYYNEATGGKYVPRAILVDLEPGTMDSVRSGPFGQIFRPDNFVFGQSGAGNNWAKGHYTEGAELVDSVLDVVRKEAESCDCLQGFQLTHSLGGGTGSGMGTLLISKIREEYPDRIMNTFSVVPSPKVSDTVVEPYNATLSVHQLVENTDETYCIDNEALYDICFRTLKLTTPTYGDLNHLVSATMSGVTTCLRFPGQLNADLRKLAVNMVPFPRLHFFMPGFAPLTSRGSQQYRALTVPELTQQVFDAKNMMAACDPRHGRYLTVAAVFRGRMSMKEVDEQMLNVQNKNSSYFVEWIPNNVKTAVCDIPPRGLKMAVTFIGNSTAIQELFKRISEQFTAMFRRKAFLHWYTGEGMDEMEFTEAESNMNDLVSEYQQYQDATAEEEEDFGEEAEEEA

IC50 [1]	IC50 [2]	Compound	other results
9000 nM	19000 nM	COc1ccc(CNC(=O)N2c3ccccc3Oc3ccccc32)cc1	–
800 nM	30 nM	COc1cccc(N2CCN(C(=O)N3c4ccccc4Oc4ccc(Cl)cc43)CC2)c1	–
360 nM	7 nM	COc1cccc(N2CCN(C(=O)N3c4ccccc4Oc4cc(C#N)ccc43)CC2)c1	GI50 [3]: 1.6 nM; GI50 [4]: 1.7 nM; GI50 [5]: 6.4 nM; GI50 [6]: 1.6 nM; GI50 [7]: 1.4 nM; GI50 [8]: 5.9 nM; GI50 [9]: 7.5 nM; Activity [10]: Non-Toxic; GI50 [11]: 1.7 nM; GI50 [12]: 7.8 nM; GI50 [13]: 1.5 nM; GI50 [14]: 1.7 nM; GI50 [15]: 6.5 nM; inhibition [16]: Dose-dependent effect; Activity [17]: Active; GI50 [18]: 6.7 nM; GI50 [19]: 7.9 nM; GI50 [20]: 1.5 nM; GI50 [21]: 5.9 nM
510 nM	90 nM	COc1ccccc1N1CCN(C(=O)N2c3ccccc3Sc3ccc(Cl)cc32)CC1	–
8530 nM	6000 nM	COc1cccc(CNC(=O)N2c3ccccc3Oc3ccccc32)c1	–
> 10000 nM	5000 nM	COc1cccc(N2CCN(CC(=O)N3c4ccccc4Oc4ccccc43)CC2)c1	–
> 10000 nM	> 80000 nM	COc1ccc(NC(=O)N2c3ccccc3Oc3ccccc32)cc1	–
–	1 nM	CC[C@]1(O)C[C@H]2CN(CCc3c([nH]c4ccccc34)[C@@](C(=O)OC)(c3cc4c(cc3OC)N(C)[C@H]3[C@@](O)(C(=O)OC)[C@H](OC(C)=O)[C@]5(CC)C=CCN6CC[C@]43[C@@H]65)C2)C1	–
–	390 nM	N#Cc1ccc(N2CCN(C(=O)N3c4ccccc4Sc4ccccc43)CC2)cc1	–
640 nM	20 nM	COc1ccccc1N1CCN(C(=O)N2c3ccccc3Oc3ccccc32)CC1	–
–	1390 nM	Cc1ccc(N2CCN(C(=O)N3c4ccccc4Oc4ccccc43)CC2)cc1	–
> 10000 nM	> 10000 nM	COc1ccccc1N1CCN(C(=O)Nc2ccccc2Oc2ccccc2)CC1	–
3380 nM	3700 nM	COc1ccc(N2CCN(C(=O)N3c4ccccc4Oc4cc(C#N)ccc43)CC2)cc1	–
900 nM	180 nM	COc1cccc(N2CCN(C(=O)N3c4cc(Cl)ccc4Oc4ccc(Cl)cc43)CC2)c1	–
830 nM	630 nM	O=C(N1CCN(c2ccc(Cl)cc2)CC1)N1c2ccccc2Oc2ccccc21	–
> 10000 nM	1900 nM	COc1ccc(N2CCN(C(=O)N3c4ccccc4Sc4ccc(Cl)cc43)CC2)cc1	–
320 nM	30 nM	COc1ccccc1N1CCN(C(=O)N2c3ccccc3Oc3cc(C#N)ccc32)CC1	–
2830 nM	450 nM	COc1ccccc1N1CCN(C(=O)N2c3ccccc3C=Cc3ccccc32)CC1	–
> 10000 nM	> 10000 nM	COc1ccc(N2CCN(C(=O)Nc3ccccc3Oc3ccccc3)CC2)cc1	–

IC50 [1]	IC50 [2]	Compound	other results
1380 nM	30 nM	O=C(N1CCN(c2ccccc2)CC1)N1c2ccccc2Oc2ccccc21	–
> 10000 nM	> 10000 nM	COc1cccc(N2CCN(C(=O)Nc3ccccc3Oc3ccccc3)CC2)c1	–
10700 nM	840 nM	COc1ccccc1N1CCN(C(=O)N2c3ccccc3CCc3ccccc32)CC1	–
> 10000 nM	> 70000 nM	O=C(N1CCN(c2ccc([N+](=O)[O-])cc2)CC1)N1c2ccccc2Oc2ccccc21	–
1190 nM	130 nM	COc1ccccc1N1CCN(C(=O)N2c3cc(Cl)ccc3Oc3ccc(Cl)cc32)CC1	–
620 nM	30 nM	COc1ccccc1N1CCN(C(=O)N2c3ccccc3Oc3ccc(Cl)cc32)CC1	–
> 10000 nM	> 20000 nM	N#Cc1ccc(N2CCN(C(=O)N3c4ccccc4Oc4ccccc43)CC2)cc1	–
> 10000 nM	> 60000 nM	O=C(N1CCN(c2ccc(C(F)(F)F)cc2)CC1)N1c2ccccc2Oc2ccccc21	–
–	3700 nM	COc1ccc(N2CCN(C(=O)N3c4ccccc4Sc4ccccc43)CC2)cc1	–
600 nM	20 nM	COc1ccccc1N1CCN(C(=O)N2c3ccccc3Sc3ccccc32)CC1	Activity [22]: Active
> 10000 nM	18000 nM	COc1cccc(N2CCN(C(=O)N(c3ccccc3)c3ccccc3)CC2)c1	–
690 nM	20 nM	COc1cccc(N2CCN(C(=O)N3c4ccccc4Oc4ccccc43)CC2)c1	–
810 nM	130 nM	O=C(N1CCN(c2ccccc2)CC1)N1c2ccccc2Sc2ccccc21	–
550 nM	20 nM	COc1cccc(N2CCN(C(=O)N3c4ccccc4Sc4ccccc43)CC2)c1	–
14300 nM	3130 nM	COc1ccc(N2CCN(C(=O)N3c4ccccc4Oc4ccccc43)CC2)cc1	–
3560 nM	940 nM	COc1cccc(N2CCN(C(=O)N3c4ccccc4C=Cc4ccccc43)CC2)c1	–
> 10000 nM	9000 nM	COc1ccccc1N1CCN(CC(=O)N2c3ccccc3Oc3ccccc32)CC1	–
920 nM	30 nM	COc1cccc(N2CCN(C(=O)N3c4ccccc4Sc4ccc(Cl)cc43)CC2)c1	–

Compound	IC50 [1]	IC50 [2]	other results
c1ccc2c(c1)Nc1ccccc1O2 [PHENOXAZINE]	–	16800 nM	–
